Assays:
Format in all cases: functional
[1] = tested on: Staphylococcus aureus; assay: Antibacterial activity against Staphylococcus aureus assessed as inhibition of microbial growth incubated for 18 to 22 hrs by broth microdilution method
Procedure, shortened: (§1)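 Broth microdilution in Mueller-Hinton II broth following NCCLS recommendations; compounds dissolved in DMSO.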

[2] = tested on: Staphylococcus warneri; assay: Antibacterial activity against Staphylococcus warneri assessed as inhibition of microbial growth incubated for 18 to 22 hrs by broth microdilution method; procedure, shortened: as §1
[3] = tested on: Enterococcus faecalis; assay: Antibacterial activity against Streptococcus faecalis assessed as inhibition of microbial growth incubated for 18 to 22 hrs by broth microdilution method; procedure, shortened: as §1
[4] = tested on: Escherichia coli; assay: Antibacterial activity against Escherichia coli assessed as inhibition of microbial growth incubated for 18 to 22 hrs by broth microdilution method; procedure, shortened: as §1
[5] = tested on: Proteus mirabilis; assay: Antibacterial activity against Proteus mirabilis assessed as inhibition of microbial growth incubated for 18 to 22 hrs by broth microdilution method; procedure, shortened: as §1
[6] = tested on: Enterobacter; assay: Antibacterial activity against Enterobacter spp. assessed as inhibition of microbial growth incubated for 18 to 22 hrs by broth microdilution method; procedure, shortened: as §1
[7] = tested on: Klebsiella oxytoca; assay: Antibacterial activity against Klebsiella oxytoca assessed as inhibition of microbial growth incubated for 18 to 22 hrs by broth microdilution method; procedure, shortened: as §1
[8] = tested on: Candida albicans; assay: Antifungal activity against Candida albicans clinical isolates assessed as inhibition of microbial growth incubated for 24 hrs by broth microdilution method
Procedure, shortened: (§2)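 Twenty-two clinical Candida isolates (8 C. albicans, 4 C. glabrata, 3 C. tropicalis, 3 C. krusei, 2 C. parapsilosis, 2 C. sake) were identified by colony morphology and biochemistry and subcultured at 35 °C for purity. Compounds were dissolved in DMSO and tested by broth microdilution in Sabouraud dextrose broth per NCCLS/CLSI/EUCAST guidance. Values are geometric mean MIC per species (µg/mL).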

[9] = tested on: Nakaseomyces glabratus; assay: Antifungal activity against Candida glabrata clinical isolates assessed as inhibition of microbial growth incubated for 24 hrs by broth microdilution method; procedure, shortened: as §2
[10] = tested on: Candida tropicalis; assay: Antifungal activity against Candida tropicalis clinical isolates assessed as inhibition of microbial growth incubated for 24 hrs by broth microdilution method; procedure, shortened: as §2
[11] = tested on: Pichia kudriavzevii; assay: Antifungal activity against Candida krusei clinical isolates assessed as inhibition of microbial growth incubated for 24 hrs by broth microdilution method; procedure, shortened: as §2
[12] = tested on: Candida parapsilosis; assay: Antifungal activity against Candida parapsilosis clinical isolates assessed as inhibition of microbial growth incubated for 24 hrs by broth microdilution method; settings: Lodderomyces parapsilosis; procedure, shortened: as §2
[13] = tested on: [Candida] sake; assay: Antifungal activity against Candida sake clinical isolates assessed as inhibition of microbial growth incubated for 24 hrs by broth microdilution method; settings: Fermentozyma sake; procedure, shortened: as §2

| SMILES | MIC [1] [µg/mL] | MIC [2] [µg/mL] | MIC [3] [µg/mL] | MIC [4] [µg/mL] | MIC [5] [µg/mL] | MIC [6] [µg/mL] | MIC [7] [µg/mL] | MIC [8] [µg/mL] | MIC [9] [µg/mL] | MIC [10] [µg/mL] | MIC [11] [µg/mL] | MIC [12] [µg/mL] | MIC [13] [µg/mL] |
| --- | --- | --- | --- | --- | --- | --- | --- | --- | --- | --- | --- | --- | --- |
| C/C(=N/N=C1/SCC(=O)N1Cc1ccccc1)C1CC1 | ≥ 256 | ≥ 256 | ≥ 256 | ≥ 256 | ≥ 256 | ≥ 256 | ≥ 256 | 2 | 4 | 2 | 2 | 2 | 2 |
| CC1CCC/C(=N/N=C2/SCC(=O)N2Cc2ccccc2)C1 (stereo not given) | ≥ 256 | ≥ 256 | ≥ 256 | ≥ 256 | ≥ 256 | ≥ 256 | ≥ 256 | 8 | 8 | 8 | 4 | 4 | 4 |
| CC(C)=C/C(C)=N\N=C1\SCC(=O)N1Cc1ccccc1 | ≥ 256 | ≥ 256 | ≥ 256 | ≥ 256 | ≥ 256 | ≥ 256 | ≥ 256 | 128 | 2 | 128 | 8 | 8 | 8 |
| CCCCC/C(C)=N\N=C1\SCC(=O)N1Cc1ccccc1 | ≥ 256 | ≥ 256 | ≥ 256 | ≥ 256 | ≥ 256 | ≥ 256 | ≥ 256 | 8 | 8 | 16 | 16 | 16 | 16 |

Further lines, results first:

| MIC [1] [µg/mL] | MIC [2] [µg/mL] | MIC [3] [µg/mL] | MIC [4] [µg/mL] | MIC [5] [µg/mL] | MIC [6] [µg/mL] | MIC [7] [µg/mL] | MIC [8] [µg/mL] | MIC [9] [µg/mL] | MIC [10] [µg/mL] | MIC [11] [µg/mL] | MIC [12] [µg/mL] | MIC [13] [µg/mL] | SMILES |
| --- | --- | --- | --- | --- | --- | --- | --- | --- | --- | --- | --- | --- | --- |
| ≥ 256 | ≥ 256 | ≥ 256 | ≥ 256 | ≥ 256 | ≥ 256 | ≥ 256 | 256 | 16 | 256 | 2 | 16 | 16 | O=C1CS/C(=N/N=C\c2c[nH]c3ccccc23)N1Cc1ccccc1 |
| ≥ 256 | ≥ 256 | ≥ 256 | ≥ 256 | ≥ 256 | ≥ 256 | ≥ 256 | 8 | 4 | 128 | 4 | 4 | 4 | C/C(=N/N=C1/SCC(=O)N1Cc1ccccc1)c1ccccc1 |
| ≥ 256 | ≥ 256 | ≥ 256 | ≥ 256 | ≥ 256 | ≥ 256 | ≥ 256 | 2 | 2 | 2 | 4 | 2 | 8 | C/C(=N/N=C1/SCC(=O)N1Cc1ccccc1)c1ccc2ccc3ccccc3c2c1 |
| ≥ 256 | ≥ 256 | ≥ 256 | ≥ 256 | ≥ 256 | ≥ 256 | ≥ 256 | 8 | 8 | 16 | 16 | 16 | 16 | O=C1CS/C(=N/N=C\c2cccc3ccccc23)N1Cc1ccccc1 |
| ≥ 256 | ≥ 256 | ≥ 256 | ≥ 256 | ≥ 256 | ≥ 256 | ≥ 256 | 4 | 4 | 4 | 4 | 16 | 2 | O=C1CS/C(=N/N=C\c2ccccn2)N1Cc1ccccc1 |
| ≥ 256 | ≥ 256 | ≥ 256 | ≥ 256 | ≥ 256 | ≥ 256 | ≥ 256 | 256 | 256 | 256 | 256 | 256 | 256 | O=C1CS/C(=N/N=C\c2cccnc2)N1Cc1ccccc1 |

From ChEMBL document CHEMBL4190362, “Synthesis, biological evaluation and quantitative structure-active relationships of 1,3-thiazolidin-4-one derivatives. A promising chemical scaffold endowed with high antifungal potency and low cytotoxicity” (Eur J Med Chem, 2017)
